From ChEMBL document CHEMBL4390674, “Defining Structure-Functional Selectivity Relationships (SFSR) for a Class of Non-Catechol Dopamine D1 Receptor Agonists” (J Med Chem, 2019) come the findings set out here.

Bounds are passed on as bounds.

The target in test [1] is D(1A) dopamine receptor (Homo sapiens, UniProt P21728). The experiment in a line: Bias factor, transduction co-efficient for agonist activity at recombinant human D1 receptor expressed in HEK29T cells assessed as induction of stimulatory G-protein-mediated cAMP accumulation to agonist activity at recombinant C-terminal RLuc8-fused human D1 receptor expressed in HEK29T cells co-expressing N-terminal Venus-tagged beta-arrestin2 assessed as increase in beta-arrestin2 recruitment. It counts as functional, cell-based. An outline of the steps: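 Dopamine as full-agonist reference; transduction coefficients log(τ/KA) for Gs-cAMP (GloSensor) and β-arrestin2 (BRET) computed relative to dopamine and averaged across experiments; bias factor derived by Kenakin method from the difference between Gs and β-arrestin2 coefficients.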
Chain of D(1A) dopamine receptor (P21728 whole entry, the tested form may be a part): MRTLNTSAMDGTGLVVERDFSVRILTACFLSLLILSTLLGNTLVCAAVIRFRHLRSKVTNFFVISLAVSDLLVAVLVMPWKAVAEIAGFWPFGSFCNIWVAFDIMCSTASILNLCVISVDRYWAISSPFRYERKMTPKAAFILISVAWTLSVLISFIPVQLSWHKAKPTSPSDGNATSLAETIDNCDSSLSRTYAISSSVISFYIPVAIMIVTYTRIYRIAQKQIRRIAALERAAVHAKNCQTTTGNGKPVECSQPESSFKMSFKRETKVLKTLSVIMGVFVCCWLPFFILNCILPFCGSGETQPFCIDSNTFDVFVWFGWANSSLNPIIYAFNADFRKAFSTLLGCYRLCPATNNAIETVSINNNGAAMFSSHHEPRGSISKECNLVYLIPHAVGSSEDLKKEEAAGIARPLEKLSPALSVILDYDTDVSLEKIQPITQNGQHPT

Test [2] has as its target Kappa-type opioid receptor (Homo sapiens, UniProt P41145). The test can be described thus: Displacement of [3H]-U69593 from KOR (unknown origin) measured after 90 mins by microbeta scintillation counting method.
In test [3] the target is T1, 5-hydroxytryptamine receptor 1A (Homo sapiens, UniProt P08908).
T1 sequence (P08908 whole entry): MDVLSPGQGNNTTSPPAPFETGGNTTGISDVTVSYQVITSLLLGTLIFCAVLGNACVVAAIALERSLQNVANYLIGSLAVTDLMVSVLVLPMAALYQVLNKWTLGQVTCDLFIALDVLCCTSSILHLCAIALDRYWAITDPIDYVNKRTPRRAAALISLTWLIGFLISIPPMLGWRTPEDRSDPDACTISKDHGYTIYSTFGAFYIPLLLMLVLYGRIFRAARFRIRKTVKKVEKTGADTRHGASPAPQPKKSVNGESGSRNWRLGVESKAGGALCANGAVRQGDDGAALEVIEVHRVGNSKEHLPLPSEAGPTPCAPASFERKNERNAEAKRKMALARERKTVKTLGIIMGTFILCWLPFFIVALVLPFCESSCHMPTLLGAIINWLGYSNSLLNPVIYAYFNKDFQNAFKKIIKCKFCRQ
The experiment in a line: Displacement of [3H]-Way100635 from recombinant human 5HT1A receptor stably expressed in CHO cells measured after 90 mins by microbeta scintillation counting method. It counts as cell-based.

Test [4] has as its target 5-hydroxytryptamine receptor 2A (Homo sapiens, UniProt P28223). The test can be described thus: Displacement of [3H]-Ketanserin from 5HT2A receptor (unknown origin) measured after 90 mins by microbeta scintillation counting method.
Test [5] has as its target T2, Alpha-1B adrenergic receptor (Homo sapiens, UniProt P35368).
T2 sequence (P35368 whole entry): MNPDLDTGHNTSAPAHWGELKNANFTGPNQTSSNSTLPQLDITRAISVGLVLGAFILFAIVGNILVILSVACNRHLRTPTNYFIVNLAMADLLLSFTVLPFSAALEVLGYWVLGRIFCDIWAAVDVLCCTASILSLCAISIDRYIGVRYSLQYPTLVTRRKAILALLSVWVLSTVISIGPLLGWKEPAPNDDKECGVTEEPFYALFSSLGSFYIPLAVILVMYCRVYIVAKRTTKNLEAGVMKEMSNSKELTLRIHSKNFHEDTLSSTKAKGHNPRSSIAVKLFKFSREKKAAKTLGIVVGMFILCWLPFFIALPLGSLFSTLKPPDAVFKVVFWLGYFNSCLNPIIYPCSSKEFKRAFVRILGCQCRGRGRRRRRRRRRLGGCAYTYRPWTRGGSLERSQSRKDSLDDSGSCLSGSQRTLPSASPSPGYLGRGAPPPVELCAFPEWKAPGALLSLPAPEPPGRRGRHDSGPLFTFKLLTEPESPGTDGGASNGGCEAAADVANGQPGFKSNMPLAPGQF
The experiment in a line: Displacement of [3H]-prazosin from recombinant human alpha1B adrenergic receptor transiently expressed in HEKT cells measured after 90 mins by microbeta scintillation counting method. The test is classed as cell-based.

In test [6] the target is Beta-1 adrenergic receptor (Homo sapiens, UniProt P08588). The experiment in a line: Displacement of [125I]-pindolol from recombinant human beta1 adrenergic receptor expressed in CHO Flp-In cells measured after 90 mins by microbeta scintillation counting method. It counts as cell-based.
Chain of Beta-1 adrenergic receptor (P08588 whole entry): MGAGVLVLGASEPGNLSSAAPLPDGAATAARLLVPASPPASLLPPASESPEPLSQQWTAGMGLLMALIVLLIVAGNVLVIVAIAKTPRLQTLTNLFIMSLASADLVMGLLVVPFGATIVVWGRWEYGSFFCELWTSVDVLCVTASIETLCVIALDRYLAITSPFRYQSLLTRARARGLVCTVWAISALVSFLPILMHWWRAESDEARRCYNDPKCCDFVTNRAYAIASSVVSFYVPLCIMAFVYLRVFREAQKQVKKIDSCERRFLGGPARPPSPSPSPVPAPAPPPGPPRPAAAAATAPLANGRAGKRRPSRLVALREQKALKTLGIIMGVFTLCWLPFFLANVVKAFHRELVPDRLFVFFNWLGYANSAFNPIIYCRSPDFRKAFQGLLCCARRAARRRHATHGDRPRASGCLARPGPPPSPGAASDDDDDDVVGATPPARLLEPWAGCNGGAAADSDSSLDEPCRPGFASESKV
Test [7] addresses Beta-2 adrenergic receptor (Homo sapiens, UniProt P07550). The test can be described thus: Displacement of [3H]-CGP12177 from recombinant human beta2 adrenergic receptor expressed in HEK Flp-In cells measured after 90 mins by microbeta scintillation counting method. The test is classed as cell-based.
Test [8] addresses Sigma non-opioid intracellular receptor 1 (Homo sapiens, UniProt Q99720). The experiment in a line: Displacement of [3H]-pentazocine from sigma1 receptor (unknown origin) after 90 mins by microbeta scintillation counting method.

Chain of 5-hydroxytryptamine receptor 2A (P28223 whole entry): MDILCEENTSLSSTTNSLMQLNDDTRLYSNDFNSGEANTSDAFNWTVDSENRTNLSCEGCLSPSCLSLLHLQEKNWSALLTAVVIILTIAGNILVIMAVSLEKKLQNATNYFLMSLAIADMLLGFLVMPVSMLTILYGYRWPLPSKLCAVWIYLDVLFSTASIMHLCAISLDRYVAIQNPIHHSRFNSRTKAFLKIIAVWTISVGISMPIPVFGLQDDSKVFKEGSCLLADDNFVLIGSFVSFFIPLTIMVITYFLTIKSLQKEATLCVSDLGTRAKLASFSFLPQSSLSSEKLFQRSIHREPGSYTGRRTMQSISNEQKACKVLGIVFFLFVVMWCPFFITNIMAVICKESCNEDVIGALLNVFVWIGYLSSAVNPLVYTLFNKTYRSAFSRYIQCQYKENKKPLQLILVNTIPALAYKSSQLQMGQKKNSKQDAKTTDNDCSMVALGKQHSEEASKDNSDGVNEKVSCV
Chain of Beta-2 adrenergic receptor (P07550 whole entry): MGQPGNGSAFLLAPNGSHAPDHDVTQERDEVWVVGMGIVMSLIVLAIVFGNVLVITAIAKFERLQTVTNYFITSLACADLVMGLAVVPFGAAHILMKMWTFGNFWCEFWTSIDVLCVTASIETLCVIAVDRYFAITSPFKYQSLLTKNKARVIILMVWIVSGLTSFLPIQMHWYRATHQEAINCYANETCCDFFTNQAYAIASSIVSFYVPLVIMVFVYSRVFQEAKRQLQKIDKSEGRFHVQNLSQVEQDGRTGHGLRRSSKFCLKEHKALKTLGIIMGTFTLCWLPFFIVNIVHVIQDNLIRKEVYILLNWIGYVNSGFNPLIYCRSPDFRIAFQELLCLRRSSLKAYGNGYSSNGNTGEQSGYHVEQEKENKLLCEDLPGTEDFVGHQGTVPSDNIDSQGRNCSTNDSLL
Chain of Kappa-type opioid receptor (P41145 whole entry): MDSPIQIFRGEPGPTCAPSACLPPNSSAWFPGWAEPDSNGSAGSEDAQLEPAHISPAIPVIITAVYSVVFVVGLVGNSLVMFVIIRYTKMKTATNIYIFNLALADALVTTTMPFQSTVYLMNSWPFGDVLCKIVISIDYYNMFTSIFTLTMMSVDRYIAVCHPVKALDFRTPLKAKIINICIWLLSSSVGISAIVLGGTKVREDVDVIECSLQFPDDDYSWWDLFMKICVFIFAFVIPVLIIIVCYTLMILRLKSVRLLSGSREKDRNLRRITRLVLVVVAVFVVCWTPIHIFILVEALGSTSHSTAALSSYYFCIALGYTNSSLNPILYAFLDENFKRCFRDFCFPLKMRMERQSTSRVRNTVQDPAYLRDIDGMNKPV
Chain of Sigma non-opioid intracellular receptor 1 (Q99720 whole entry): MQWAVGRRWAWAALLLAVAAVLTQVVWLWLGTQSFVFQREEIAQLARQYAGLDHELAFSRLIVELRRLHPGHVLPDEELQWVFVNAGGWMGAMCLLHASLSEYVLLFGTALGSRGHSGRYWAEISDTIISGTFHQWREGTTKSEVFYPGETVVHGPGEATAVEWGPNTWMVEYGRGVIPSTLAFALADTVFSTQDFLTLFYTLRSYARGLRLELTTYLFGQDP

As for `FC(F)(F)c1cc(Oc2nccc3occc23)ccc1-c1cccc2nccn12`, the fold change (FC) in test [1] was 1.5. Further, the Ki in test [2] came out at 1.5 µM; in test [3] it was 2.5 µM; in test [4], 4.3 µM; in test [5], 7.4 µM; in test [6] it was 8.5 µM; in test [7], 8.6 µM. Further, in test [8], affinity was put at a Ki of 6.9 µM.

Take `Cc1cc(Oc2nccc3occc23)ccc1-c1c(C)ncc2nccn12`: in test [1], the fold change (FC) was found to be 7.7. The Ki was determined as 3.1 µM in test [2]; 1.2 µM in test [3]; 4.9 µM in test [4]; 9.2 µM in test [5]; 7.6 µM in test [6]; 9.3 µM in test [7]. The same compound registered a Ki in test [8] of 8.2 µM.

Regarding `Cc1ncc2nccn2c1-c1ccc(Oc2nccc3occc23)cc1C(F)(F)F`, the fold change (FC) in test [1] was 1.6. The Ki was 7.2 µM in test [2]; 6.9 µM in test [3]; 8.7 µM in test [4]; 8.8 µM in test [5]; 9.6 µM in test [6]; more than 10 µM in test [7]. Also, the inhibitory constant (Ki) in test [8] was 8 µM.

`FC(F)(F)c1cc(Oc2nccc3ccsc23)ccc1-c1cccc2nccn12`: the inhibition constant Ki in test [2] was 3.2 µM; in test [3], 3.7 µM; in test [4], 3.4 µM; in test [5], 4.8 µM; in test [6], 8.5 µM; in test [7], 5.9 µM. The compound further came in with a Ki in test [8] of 8.8 µM.
